# From ChEMBL document CHEMBL1240350, “In vitro activity of CEM-101 against Streptococcus pneumoniae and Streptococcus pyogenes with defined macrolide resistance mechanisms” (Antimicrob Agents Chemother, 2010)
# Key:
# Streptococcus pyogenes [1] = assay: Antibacterial activity against macrolide-resistant Streptococcus pyogenes 2094 harboring erm(A) gene after 22 passages and 10 compound-free subculturing by retest method
# Streptococcus pyogenes [2] = assay: Antibacterial activity against macrolide-resistant Streptococcus pyogenes 2011 harboring mef(A) gene after 50 passages following overnight incubation by agar dilution method
# Streptococcus pneumoniae [3] = assay: Antibacterial activity against macrolide-susceptible Streptococcus pneumoniae 1077 after 49 passages and 10 compound-free subculturing by retest method; type: functional
# Streptococcus pneumoniae [4] = assay: Antibacterial activity against macrolide-susceptible Streptococcus pneumoniae 1077 after overnight incubation by agar dilution method; type: functional
# Streptococcus pyogenes [5] = assay: Antibacterial activity against macrolide-resistant Streptococcus pyogenes 2368 harboring erm(B) gene after 6 passages and 10 compound-free subculturing by retest method
# Streptococcus pneumoniae [6] = assay: Antibacterial activity against macrolide-susceptible Streptococcus pneumoniae 7127 harboring S20N mutation in L4 ribosomal protein and A105V mutation in L22 ribosomal protein after 43 passages and 10 compound-free subculturing by retest method; type: functional
# Streptococcus pyogenes [7] = assay: Antibacterial activity against macrolide-resistant Streptococcus pyogenes 2094 harboring erm(A) gene after 6 passages and 10 compound-free subculturing by retest method
# Streptococcus pyogenes [8] = assay: Antibacterial activity against macrolide-resistant Streptococcus pyogenes 237 harboring mutation in L4 ribosomal protein after 20 passages and 10 compound-free subculturing by retest method
# Streptococcus pneumoniae [9] = assay: Antibacterial activity against macrolide-resistant Streptococcus pneumoniae 1635 harboring erm(A) gene after 32 passages and 10 compound-free subculturing by retest method; type: functional
# In short: (§1)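 Multistep selection by daily serial passage in subinhibitory drug concentrations. Medium was cation-adjusted Mueller-Hinton broth plus 5% lysed horse blood. Each day the next inoculum came from the tube 1–2 dilutions below the MIC whose turbidity matched the growth control, for up to 50 days. Clone MICs by CLSI macrodilution; identity to the parent confirmed by SmaI PFGE.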
# Streptococcus pneumoniae [10] = assay: Antibacterial activity against macrolide-susceptible Streptococcus pneumoniae 1077 after 43 passages and 10 compound-free subculturing by retest method; type: functional
# Streptococcus pneumoniae [11] = assay: Antibacterial activity against Streptococcus pneumoniae harboring erm(A) gene after overnight incubation by agar dilution method; type: functional
# In short: (§2)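 Clinical isolates collected 1998–2008, with macrolide-resistance genes confirmed by PCR. MICs by agar dilution on Mueller-Hinton agar with 5% sheep blood. Inoculum 10^4 CFU/spot, incubated overnight at 35°C in ambient air. S. pneumoniae ATCC 49619 was the quality-control strain in every run.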
# Streptococcus pneumoniae [12] = assay: Antibacterial activity against quinolone-susceptible Streptococcus pneumoniae after overnight incubation by agar dilution method; type: functional
# In short: (§3)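 Agar dilution on Mueller-Hinton agar supplemented with 5% sheep blood. Inoculum 10^4 CFU/spot, incubated overnight at 35°C in ambient air. Test strains were clinical pneumococcal isolates. S. pneumoniae ATCC 49619 was included as the quality control strain in each run. MIC range, MIC50 and MIC90 were reported for each susceptibility category.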
# Streptococcus pyogenes [13] = assay: Antibacterial activity against macrolide-resistant Streptococcus pyogenes 2094 harboring erm(A) gene after 43 passages and 10 compound-free subculturing by retest method
# Streptococcus pyogenes [14] = assay: Antibacterial activity against Streptococcus pyogenes harboring mef(A) gene after overnight incubation by agar dilution method; type: functional
# In short: as §2
# Streptococcus pyogenes [15] = assay: Antibacterial activity against macrolide-resistant Streptococcus pyogenes 2368 harboring erm(B) gene after 18 passages and 10 compound-free subculturing by retest method
# Streptococcus pneumoniae [16] = assay: Antibacterial activity against quinolone-resistant Streptococcus pneumoniae after overnight incubation by agar dilution method; type: functional
# In short: as §3
# Streptococcus pneumoniae [17] = assay: Antibacterial activity against macrolide-resistant Streptococcus pneumoniae harboring erm(B) gene after overnight incubation by agar dilution method; type: functional
# In short: (§4)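 Agar dilution MICs on Mueller-Hinton agar with 5% sheep blood. Inoculum 10^4 CFU/spot, incubated overnight at 35°C in ambient air. Clinical S. pneumoniae or group A streptococcal isolates; resistance genotypes (erm(B), erm(A), mef(A)/mef(E)) were assigned by PCR. S. pneumoniae ATCC 49619 served as QC strain in each run. Range, MIC50 and MIC90 reported per phenotype group.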
# Streptococcus pyogenes [18] = assay: Antibacterial activity against macrolide-resistant Streptococcus pyogenes 237 harboring mutation in L4 ribosomal protein after 43 passages and 10 compound-free subculturing by retest method
# Streptococcus pneumoniae [19] = assay: Antibacterial activity against macrolide-resistant Streptococcus pneumoniae 24 harboring erm(B) gene after 14 passages and 10 compound-free subculturing by retest method; type: functional; details: Streptococcus pneumoniae, 24; read-out: MIC
# In short: as §1
# Streptococcus pneumoniae [20] = assay: Antibacterial activity against macrolide-susceptible Streptococcus pneumoniae 7127 harboring S20N mutation in L4 ribosomal protein and A105V mutation in L22 ribosomal protein after overnight incubation by agar dilution method; type: functional
# Streptococcus pneumoniae [21] = assay: Antibacterial activity against Streptococcus pneumoniae harboring mef(A) gene after overnight incubation by agar dilution method; type: functional
# In short: as §2
# Streptococcus pneumoniae [22] = assay: Antibacterial activity against macrolide-susceptible Streptococcus pneumoniae 1077 after 29 passages and 10 compound-free subculturing by retest method; type: functional
# Streptococcus pneumoniae [23] = assay: Antibacterial activity against macrolide-resistant Streptococcus pneumoniae 1076 harboring erm(B) and mef(A) gene after 18 passages and 10 compound-free subculturing by retest method; type: functional
# In short: as §1
# Streptococcus pneumoniae [24] = assay: Antibacterial activity against macrolide-resistant Streptococcus pneumoniae 1635 harboring erm(A) gene after overnight incubation by agar dilution method; type: functional
# Streptococcus pneumoniae [25] = assay: Antibacterial activity against macrolide-resistant Streptococcus pneumoniae harboring mutation in L4 ribosomal protein after overnight incubation by agar dilution method; type: functional
# In short: as §4
# Streptococcus pyogenes [26] = assay: Antibacterial activity against Streptococcus pyogenes harboring mutation in L4 ribosomal protein after overnight incubation by agar dilution method; type: functional
# In short: as §2
# Streptococcus pneumoniae [27] = assay: Antibacterial activity against macrolide-resistant Streptococcus pneumoniae 3009 harboring mutation in 23S rRNA after 25 passages and 10 compound-free subculturing by retest method; type: functional
# Streptococcus pneumoniae [28] = assay: Antibacterial activity against macrolide-susceptible Streptococcus pneumoniae 7127 harboring S20N mutation in L4 ribosomal protein and A105V mutation in L22 ribosomal protein after 38 passages and 10 compound-free subculturing by retest method; type: functional
# Streptococcus pyogenes [29] = assay: Antibacterial activity against macrolide-resistant Streptococcus pyogenes 2094 harboring erm(A) gene after 34 passages and 10 compound-free subculturing by retest method
# Streptococcus pyogenes [30] = assay: Antibacterial activity against macrolide-resistant Streptococcus pyogenes 2094 harboring erm(A) gene after overnight incubation by agar dilution method
# Streptococcus pneumoniae [31] = assay: Antibacterial activity against macrolide-resistant Streptococcus pneumoniae 3665 harboring mef(A) gene after 14 passages and 10 compound-free subculturing by retest method; type: functional
# Streptococcus pneumoniae [32] = assay: Antibacterial activity against macrolide-resistant Streptococcus pneumoniae 2686 harboring mutation in L4 ribosomal protein after 22 passages and 10 compound-free subculturing by retest method; type: functional
compound,measurement,setting,value
CC[C@H]1OC(=O)[C@H](C)[C@@H](O[C@H]2C[C@@](C)(OC)[C@@H](O)[C@H](C)O2)[C@H](C)[C@@H](O[C@@H]2O[C@H](C)C[C@H](N(C)C)[C@H]2O)[C@](C)(OC)C[C@@H](C)C(=O)[C@H](C)[C@@H](O)[C@]1(C)O [CLARITHROMYCIN],MIC,Streptococcus pyogenes [1],8 µg/mL
same,MIC,Streptococcus pyogenes [2],8 µg/mL
same,MIC,Streptococcus pneumoniae [3],> 64 µg/mL
same,MIC,Streptococcus pneumoniae [4],0.016 µg/mL
same,MIC,Streptococcus pyogenes [5],> 64 µg/mL
same,MIC,Streptococcus pneumoniae [6],0.016 µg/mL
same,MIC,Streptococcus pyogenes [7],> 64 µg/mL
same,MIC,Streptococcus pyogenes [8],1 µg/mL
same,MIC,Streptococcus pneumoniae [9],1 µg/mL
same,MIC,Streptococcus pneumoniae [10],0.06 µg/mL
same,MIC,Streptococcus pneumoniae [11],0.25 µg/mL
same,MIC50,Streptococcus pneumoniae [12],16 µg/mL
same,MIC90,Streptococcus pneumoniae [12],> 64 µg/mL
same,MIC,Streptococcus pyogenes [13],8 µg/mL
same,MIC50,Streptococcus pyogenes [14],4 µg/mL
same,MIC90,Streptococcus pyogenes [14],8 µg/mL
same,MIC,Streptococcus pyogenes [15],> 64 µg/mL
same,MIC50,Streptococcus pneumoniae [16],0.03 µg/mL
same,MIC50,Streptococcus pneumoniae [17],> 64 µg/mL
same,MIC,Streptococcus pyogenes [18],0.5 µg/mL
same,MIC,Streptococcus pneumoniae [19],> 64 µg/mL
same,MIC,Streptococcus pneumoniae [20],0.03 µg/mL
same,MIC50,Streptococcus pneumoniae [21],2 µg/mL
same,MIC90,Streptococcus pneumoniae [21],4 µg/mL
same,MIC,Streptococcus pneumoniae [22],> 64 µg/mL
same,MIC,Streptococcus pneumoniae [23],> 64 µg/mL
same,MIC,Streptococcus pneumoniae [24],0.5 µg/mL
same,MIC50,Streptococcus pneumoniae [25],16 µg/mL
same,MIC90,Streptococcus pneumoniae [25],32 µg/mL
same,MIC,Streptococcus pyogenes [26],1 µg/mL
same,MIC,Streptococcus pneumoniae [27],64 µg/mL
same,MIC,Streptococcus pneumoniae [28],0.06 µg/mL
same,MIC,Streptococcus pyogenes [29],1 µg/mL
same,MIC,Streptococcus pyogenes [30],0.5 µg/mL
same,MIC,Streptococcus pneumoniae [31],2 µg/mL
same,MIC,"Streptococcus pneumoniae [31]; Streptococcus pneumoniae, 3665, read-out: MIC",4 µg/mL
same,MIC,Streptococcus pneumoniae [32],32 µg/mL
